Data set [1] deals with Pseudomonas aeruginosa. Description: Growth inhibition of Pseudomonas aeruginosa PA14 at 100 uM after 24 hrs. A digest of the protocol: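 P. aeruginosa PA14 overnight culture (OD595 1.0), 5% dilution with compound (0–100 µM), grown in 96-well plates at 37 °C for 24 h; growth read as OD595.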
For data set [2], the system named is Pseudomonas aeruginosa. As to the kind of experiment: Inhibition of static biofilm formation of Pseudomonas aeruginosa PA14 at 100 uM after 24 hrs by crystal violet staining-based assay. It counts as functional. The method, boiled down: (§1)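 PA14 overnight culture (OD595 1.0) diluted 1:20 in AB medium, pH 7.5, with compound (0–100 µM), in borosilicate bottles, static at 37 °C for 24 hr.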

Data set [3] relates to Pseudomonas aeruginosa. Description: Agonist activity at Pseudomonas aeruginosa LasR expressed in Escherichia coli DH5alpha at 10 uM after 1.5 hrs by beta-galactosidase reporter gene assay.
Data set [4] deals with Pseudomonas aeruginosa. As to the kind of experiment: Antagonist activity at Pseudomonas aeruginosa LasR expressed in Escherichia coli DH5alpha assessed as inhibition of protein interaction with OdDHL at 1 to 10 uM after 1.5 hrs by beta-galactosidase reporter gene assay. The method, boiled down:
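E. coli DH5α reporter carrying pJN105L (LasR) and pSC11 (lasI::lacZ); overnight culture with 10 µg/mL gentamicin and 50 µg/mL ampicillin diluted 1:100 in LB, used at OD595 0.3. Incubated with compound, OdDHL and 0.4% arabinose at 37 °C for 1.5 hr. β-galactosidase read by luminescence; RLU ratio = luminescence/OD595 ×100.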

The test system of data set [5] is Pseudomonas aeruginosa. Description: Inhibition of dynamic biofilm formation of Pseudomonas aeruginosa PA14 assessed as volume of carbohydrates in biofilm up to 10 uM after 48 hrs by Ruby/ConA staining-based assay relative to control. Also noted: scale not given: the % may be the effect or the level left. It counts as functional. A digest of the protocol:
(§2)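 Glass slides seeded 24 h at 37 °C, static, with PA14 (OD595 1.0) in AB medium, then placed in a drip-flow reactor fed with AB medium plus compound (0–10 µM) at 0.3 mL/min, 37 °C, 48 hr. PBS-washed biofilm stained 15 min with FITC-ConA (carbohydrate) and SYPRO Ruby (protein); CLSM at 20×; volume (µm³/µm²) and average thickness quantified by Comstat2.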

The test system of data set [6] is Pseudomonas aeruginosa. Description: Inhibition of static biofilm formation of Pseudomonas aeruginosa PA14 at 10 uM after 24 hrs by crystal violet staining-based assay. It counts as functional. The method, boiled down: as §1
The subject of data set [7] is Pseudomonas aeruginosa. Description: Inhibition of dynamic biofilm formation of Pseudomonas aeruginosa PA14 assessed as biofilm volume up to 10 uM after 48 hrs by Ruby/ConA staining-based assay (reference value: 23.1 +/- 1.8 um'3/um'2). It counts as functional. A digest of the protocol:
as §2

In data set [8] the test system is Pseudomonas aeruginosa. As to the kind of experiment: Inhibition of dynamic biofilm formation of Pseudomonas aeruginosa PA14 assessed as biofilm thickness up to 10 uM after 48 hrs by Ruby/ConA staining-based assay (reference value: 34.5 +/- 1.3 um). It counts as functional. A digest of the protocol:
as §2

The subject of data set [9] is Pseudomonas aeruginosa. Description: Inhibition of dynamic biofilm formation of Pseudomonas aeruginosa PA14 at 10 uM after 48 hrs by Ruby/ConA staining-based confocal laser scanning microscopic method. It counts as functional. A digest of the protocol:
as §2

Data set [10] has as its system Pseudomonas aeruginosa. As to the kind of experiment: Inhibition of dynamic biofilm formation of Pseudomonas aeruginosa PA14 assessed as volume of proteins in biofilm up to 10 uM after 48 hrs by Ruby/ConA staining-based assay relative to control. It counts as functional. Also noted: scale not given: the % may be the effect or the level left. A digest of the protocol:
as §2

Data set [11] relates to Pseudomonas aeruginosa. Description: Reversible binding affinity to Pseudomonas aeruginosa LasR expressed in Escherichia coli DH5alpha at 1 uM after 1.5 hrs in presence of OdDHL by beta-galactosidase reporter gene assay. The method, boiled down: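 LasR reporter in E. coli DH5α (pJN105L + pSC11) with 0.4% arabinose, 37 °C, 1.5 hr. Compound at 1 µM tested against OdDHL at 0, 0.1, 1, 10 and 100 µM, compared with no-compound control. β-galactosidase luminescence divided by OD595.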

The test system of data set [12] is Pseudomonas aeruginosa. Description: Inhibition of static biofilm formation of Pseudomonas aeruginosa PA14 assessed as level of biofilm formation at 10 uM after 24 hrs by crystal violet staining-based assay relative to control. Also noted: scale not given: the % may be the effect or the level left. It counts as functional. A digest of the protocol: as §1

The values below come from ChEMBL document CHEMBL4028898, “Structure-Activity Relationships of 6- and 8-Gingerol Analogs as Anti-Biofilm Agents” (J Med Chem, 2017).

SMILES strings stand for the structures. Active and inactive are the calls of the source. No cut-off for these calls is given here.

For the compound `CCCCCCCCCC(O)CC(=O)CCc1ccc(O)c(OC)c1` (stereo not drawn), the “growth inhibition (GI)” value in [1] is “Toxic”. Moreover, the inhibition result in [2] and in [4] was “Active” throughout. Also, the result in [3] was inactive.
Regarding `CCCCCCCC(O)CC(=O)CCc1ccc(O)c(OCC)c1` (stereo not drawn), the inhibition result in data set [4] is “Active”.
For the compound `CCCCCCC[C@@H](O)CC(=O)/C=C/c1ccc(O)c(OC)c1`, the “growth inhibition (GI)” value in data set [1] is listed as “Non-Toxic”. Besides, the Activity is 47 - 74% in [5], 7.4 um3/um2 in data set [7], 10.3 um in [8] and 23 - 56% in [10]. The inhibition entry in data set [6], in data set [9] and in data set [4] was “Active” each time. Moreover, the outcome in [11] was Active.
For `CCCCCCCC(O)CC(=O)CCc1ccc(O)c(OC)c1` (stereo not drawn), in [3], the result was inactive. In addition, in data set [4], the inhibition entry is “Active”.
For `CCCCCCCCCC(=O)/C=C/c1ccc(O)c(OC)c1`, the inhibition entry in data set [6] and in data set [4] was “Active” throughout.
Take `CCCCCC(O)CC(=O)CCc1cccc(OC)c1` (stereo not drawn): the inhibition entry in data set [4] is “Active”.
Take `CCCCCC(O)CC(=O)CCc1ccc(O)c(OC)c1` (stereo not drawn): the result in data set [3] was inactive. Also, the inhibition result in data set [4] is “Active”.
With `CCCCCCCC(O)CC(=O)CCc1ccc(O)cc1` (stereo not drawn), the inhibition result in data set [6] and in data set [4] was “Active” throughout.
`CCCCCCCC(O)CC(=O)/C=C/c1ccc(O)c(OC)c1` (stereo not drawn): in data set [4], the inhibition result is “Active”.
For the compound `CCCCCC(O)CC(=O)CCc1ccc(O)cc1` (stereo not drawn), the inhibition result in data set [6] and in [4] was “Active” throughout.
Regarding `CCCCC[C@H](O)CC(=O)CCc1ccc(O)c(OC)c1`, the inhibition result in data set [6] and in data set [4] was “Active” throughout.
For the compound `CCCCCCCC(O)CC(=O)CCc1ccc(F)cc1` (stereo not drawn), the inhibition entry in [6] and in data set [4] was “Active” throughout.
As to `CCCCCCCCC(O)CC(=O)CCc1ccc(O)c(OC)c1` (stereo not drawn), in [1], the “growth inhibition (GI)” value is reported as “Toxic”. Also, the inhibition result in [2] and in data set [4] was “Active” throughout. For the same compound, in data set [3], the result was inactive.
Regarding `CCCCCC(O)CC(=O)CCc1ccc(F)cc1` (stereo not drawn), the inhibition result in data set [6] and in data set [4] was “Active” throughout.
Take `CCCCCCC[C@@H](O)CC(=O)CCc1ccc(O)c(OC)c1`: in [1], the “growth inhibition (GI)” value is on record as “Non-Toxic”. Also, the Activity in data set [12] came out at 72%; in data set [7] it was 9.7 um3/um2; in data set [8], 13.9 um. For the same compound, the inhibition entry in [9] and in [4] was “Active” each time.
For the compound `CCCCCCC[C@H](O)CC(=O)CCc1ccc(O)c(OC)c1`, the Activity was found to be 100% in [12], 17 um3/um2 in data set [7] and 17 um in data set [8]. Also, the inhibition result in data set [9] and in data set [4] was “Active” each time.
On to `CCCCCCCC(=O)/C=C/c1ccc(O)c(OC)c1`, for which the inhibition result in [6] and in [4] was “Active” in each case.
Consider `CCCCCCCC(=O)CCc1ccc(O)c(OC)c1`, for which the inhibition entry in [6] and in data set [4] was “Active” throughout.
As for `CCCCCCCC(O)CC(=O)CCc1ccc(F)c(OC)c1` (stereo not drawn), the inhibition entry in data set [6] and in data set [4] was “Active” in each case.
Regarding `CCCCCCC(O)CC(=O)CCc1ccc(O)c(OC)c1` (stereo not drawn), the outcome in data set [3] was inactive. In data set [4], the inhibition result was “Active”.
With `CCCCCCCC(O)CC(=O)CCc1cccc(OC)c1` (stereo not drawn), in data set [4], the inhibition entry is “Active”.
Consider `CCCCCCCC(O)CC(=O)CCc1ccccc1` (stereo not drawn), for which the inhibition entry in data set [4] was “Active”.
`CCCCCC(O)CC(=O)CCc1ccc(F)c(OC)c1` (stereo not drawn): the inhibition result in data set [6] and in [4] was “Active” throughout.
On to `CCCC(O)CC(=O)CCc1ccc(O)c(OC)c1` (stereo not drawn), for which, in [3], the result was inactive. Also, in [4], the inhibition result was “Active”.
In the case of `CCCCCC(O)CC(=O)/C=C/c1ccc(O)c(OC)c1` (stereo not drawn), the inhibition result in [4] was “Active”.
On the same count and under the same terms, then `CCCCCCCC(O)CC(=O)CCc1ccc(OC)c(OC)c1` (stereo not drawn), with “Active”.
As for `CCCCCCCCCC(=O)CCc1ccc(O)c(OC)c1`, the inhibition result in data set [6] and in data set [4] was “Active” each time.
Turning to `CCCCC(O)CC(=O)CCc1ccc(O)c(OC)c1` (stereo not drawn), the result in [3] was inactive. In addition, in [4], the inhibition entry is “Active”.
As for `CCCCCC(O)CC(=O)CCc1ccccc1` (stereo not drawn), in data set [4], the inhibition result was “Active”.
